# System: SARS-CoV-2
# Test: Antiviral activity against pseudovirus SARS-CoV-2 spike protein infected in HEK-293T cells overexpressing ACE2 assessed as inhibition on pseudovirus infection incubated for 52 hrs by luminescence based microplate reader analysis
# Format: functional, organism-based
# Conditions: Severe acute respiratory syndrome coronavirus 2, HEK-293T
# Procedure, shortened: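 HEK-293T-ACE2h cells were pre-incubated with compound in DMEM for 2 h, then inoculated with luciferase-reporter spike pseudovirus plus 2-fold compound for about 2 h at 37 °C. The inoculum was replaced with fresh DMEM and cells were kept 48 h at 37 °C, then lysed. Luciferase luminescence was read, with virus-only cells set as 100%, and IC50 was computed.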
row,Structure (SMILES),IC50
1,C=CCc1cc(CSc2nnc(-c3ccccc3F)o2)c(O)c(-c2ccc(O)c(CC=C)c2)c1,> 100 µM
2,C=CCc1cc(-c2cc(CC=C)c3oc(SCc4nnc(-c5cccc(C)c5)o4)nc3c2)c2oc(SCc3nnc(-c4cccc(C)c4)o3)nc2c1,> 100 µM
3,C=CCc1cc(-c2cc(CC=C)c3oc(SCc4nnc(-c5ccc(Br)cc5)o4)nc3c2)c2oc(SCc3nnc(-c4ccc(Br)cc4)o3)nc2c1,> 100 µM
4,C=CCc1cc(-c2cc(CC=C)c3oc(SCc4nnc(-c5ccccc5OC)o4)nc3c2)c2oc(SCc3nnc(-c4ccccc4OC)o3)nc2c1,> 100 µM
5,C=CCc1cc(-c2cc(CC=C)c3oc(SCc4nnc(-c5ccccc5F)o4)nc3c2)c2oc(SCc3nnc(-c4ccccc4F)o3)nc2c1,> 100 µM
6,C=CCc1cc(-c2cc(CC=C)c3oc(SCc4nnc(-c5ccc(Cl)cc5)o4)nc3c2)c2oc(SCc3nnc(-c4ccc(Cl)cc4)o3)nc2c1,> 100 µM
7,C=CCc1cc(-c2cc(CC=C)c3oc(SCc4nnc(-c5ccc(F)cc5)o4)nc3c2)c2oc(SCc3nnc(-c4ccc(F)cc4)o3)nc2c1,> 100 µM
8,C=CCc1cc(-c2cc(CC=C)c3oc(SCc4nnc(-c5cccc(Br)c5)o4)nc3c2)c2oc(SCc3nnc(-c4cccc(Br)c4)o3)nc2c1,> 100 µM
9,C=CCc1cc(CSc2nnc(-c3ccccc3Cl)o2)c(O)c(-c2ccc(O)c(CC=C)c2)c1,85.2 µM
10,C=CCc1cc(CSc2nnc(-c3cccnc3)o2)c(O)c(-c2ccc(O)c(CC=C)c2)c1,45.6 µM
11,C=CCc1cc(-c2cc(CC=C)c3oc(SCc4nnc(-c5ccc(C)cc5)o4)nc3c2)c2oc(SCc3nnc(-c4ccc(C)cc4)o3)nc2c1,> 100 µM
12,C=CCc1cc(-c2cc(CC=C)c3oc(SCc4nnc(-c5ccccc5Cl)o4)nc3c2)c2oc(SCc3nnc(-c4ccccc4Cl)o3)nc2c1,84.4 µM
13,C=CCc1cc(CSc2nnc(-c3ccccc3C)o2)c(O)c(-c2ccc(O)c(CC=C)c2)c1,> 100 µM
14,C=CCc1cc(-c2cc(CC=C)c3oc(SCc4nnc(-c5ccccc5Br)o4)nc3c2)c2oc(SCc3nnc(-c4ccccc4Br)o3)nc2c1,> 100 µM
15,C=CCc1cc(-c2cc(CC=C)c3oc(SCc4nnc(-c5ccc(OC)cc5)o4)nc3c2)c2oc(SCc3nnc(-c4ccc(OC)cc4)o3)nc2c1,> 100 µM
16,C=CCc1cc(-c2cc(CC=C)c3oc(SCc4nnc(-c5ccccc5C)o4)nc3c2)c2oc(SCc3nnc(-c4ccccc4C)o3)nc2c1,> 100 µM
17,C=CCc1ccc(O)c(-c2ccc(O)c(CC=C)c2)c1 [HONOKIOL],> 50 µM
18,C=CCc1cc(-c2cc(CC=C)c3oc(SCc4nnc(-c5cccc(F)c5)o4)nc3c2)c2oc(SCc3nnc(-c4cccc(F)c4)o3)nc2c1,> 100 µM
19,C=CCc1cc(-c2cc(CC=C)c3oc(SCc4nnc(-c5cccc(Cl)c5)o4)nc3c2)c2oc(SCc3nnc(-c4cccc(Cl)c4)o3)nc2c1,> 100 µM
20,C=CCc1cc(-c2cc(CC=C)c3oc(SCc4nnc(-c5ccccc5)o4)nc3c2)c2oc(SCc3nnc(-c4ccccc4)o3)nc2c1,> 100 µM
21,C=CCc1cc(CSc2nnc(-c3ccccc3)o2)c(O)c(-c2ccc(O)c(CC=C)c2)c1,17 µM
22,C=CCc1cc(-c2cc(CC=C)c3oc(SCc4nnc(-c5cccc(OC)c5)o4)nc3c2)c2oc(SCc3nnc(-c4cccc(OC)c4)o3)nc2c1,> 100 µM

# From ChEMBL document CHEMBL5126577, “Discovery of honokiol thioethers containing 1,3,4-oxadiazole moieties as potential α-glucosidase and SARS-CoV-2 entry inhibitors” (Bioorg Med Chem, 2022)
